Results: ChEMBL document CHEMBL1127545, “Synthesis, oral bioavailability determination, and in vitro evaluation of prodrugs of the antiviral agent 9-[2-(phosphonomethoxy)ethyl]adenine (PMEA)” (J Med Chem, 1994)
One block for each molecule: values may come before it.

How the values were obtained:
[1] = Bioavailability in rat of PMEA prodrug; assay type: ADME, organism-based; conditions: in vivo
How it was run: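 Male rats fasted 12-18 h, three per route. Reference: parent phosphonate iv bolus 30 mg/kg in normal saline via tail vein. Oral: parent at 30 mg/kg in 5% DMSO/water by gastric intubation; prodrugs as 5% DMSO/water solutions at 24-43 mg/kg PMEA equivalents. Urine collected 0-24 and 24-48 h in metabolism cages. PMEA measured by reversed-phase HPLC with fluorometric detection. Bioavailability = dose-normalized 0-48 h urinary PMEA, oral vs iv.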

Vero = assay: Concentration that reduced plaque formation by 50% was measured in HSV-2 infected vero cells in vitro; assay type: functional, cell-based; conditions: Chlorocebus sabaeus
How it was run: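 Plaque reduction assay against HSV-2 strain G in infected Vero cells. IC50 taken as the concentration giving 50% reduction in plaque formation.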

[2] = Oral bioavailability of compound in rat; assay type: ADME, organism-based; conditions: in vivo, read-out: Bioavailabiility
How it was run: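 Fasted (12-18 h) male rats, three per route. Prodrugs were given by gastric intubation in 5% DMSO/water at 24-43 mg/kg PMEA equivalents. The reference was PMEA 30 mg/kg as an iv tail-vein bolus in saline. Urine was collected 0-24 and 24-48 h in metabolism cages and PMEA quantified by reversed-phase HPLC with fluorometric detection. Bioavailability is dose-normalized 0-48 h urinary PMEA, oral versus iv.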

[3] = Oral bioavailability of compound in monkey; assay type: ADME, organism-based; conditions: simiiformes, in vivo, read-out: Bioavailabiility

SMILES: CC(=O)OCC(=O)COC(C)=O
F [1]: 5.8%

SMILES: CC(C)(CN)CNP(=O)(O)COCCn1cnc2c(N)ncnc21
F [1]: 10.6%

SMILES: CC(C)(C)C(=O)OCOP(=O)(COCCn1cnc2c(N)ncnc21)OCOC(=O)C(C)(C)C [ADEFOVIR DIPIVOXIL]
F [1]: 17.3%
IC50 (Vero): 0.6 µM

SMILES: Nc1ncnc2c1ncn2CCOCP(=O)(OCc1ccc([N+](=O)[O-])cc1)OCc1ccc([N+](=O)[O-])cc1
F [1]: 1.7%

SMILES: CCC(=O)OCOP(=O)(COCCn1cnc2c(N)ncnc21)OCOC(=O)CC
IC50 (Vero): 0.4 µM

SMILES: CCOP(=O)(COCCn1cnc2c(N)ncnc21)OCOC(=O)C(C)(C)C (stereo not given)
F [1]: 34.9%

SMILES: Nc1ncnc2c1ncn2CCOCP(=O)(O)OCc1ccc([N+](=O)[O-])cc1
F [1]: 1.9%

SMILES: CC1(C)CNP(=O)(COCCn2cnc3c(N)ncnc32)NC1
F [1]: 5.8%

SMILES: Nc1ncnc2c1ncn2CCOCP(=O)(Oc1ccccc1)Oc1ccccc1
F [1]: 11.1%
IC50 (Vero): 77 µM

SMILES: COP(=O)(COCCn1cnc2c(N)ncnc21)OC
F [1]: 0%

SMILES: CCCCCCCCOP(=O)(O)COCCn1cnc2c(N)ncnc21
F [1]: 0.8%

SMILES: Nc1ncnc2c1ncn2CCOCP(=O)(O)O [ADEFOVIR]
F [1]: 7.8%
IC50 (Vero): 119 µM
bioavailability [2]: 11%
bioavailability [3]: < 1%

SMILES: CC1(C)COP(=O)(COCCn2cnc3c(N)ncnc32)OC1
F [1]: 0%

SMILES: CC(C)C(=O)OCOP(=O)(COCCn1cnc2c(N)ncnc21)OCOC(=O)C(C)C
IC50 (Vero): < 0.2 µM

SMILES: Nc1ncnc2c1ncn2CCOCP(=O)(O)Oc1ccccc1
F [1]: 14%
IC50 (Vero): 95 µM

SMILES: CCN(CC)P(=O)(COCCn1cnc2c(N)ncnc21)N(CC)CC
F [1]: 7.2%

SMILES: Nc1ncnc2c1ncn2CCOCP1(=O)OCCCO1
F [1]: 0.7%

Continued, in another order:

F [1]: 2.2%
SMILES: CCN(CC)C(=O)COP(=O)(COCCn1cnc2c(N)ncnc21)OCOC(=O)C(C)(C)C (stereo not given)

F [1]: 44.4%
SMILES: CC(C)OP(=O)(COCCn1cnc2c(N)ncnc21)OC(C)C

F [1]: 0.5%
SMILES: CC(C)CCOP(=O)(COCCn1cnc2c(N)ncnc21)OCCC(C)C

F [1]: 10.6%
SMILES: Nc1ncnc2c1ncn2CCOCP(=O)(OCC(Cl)(Cl)Cl)OCC(Cl)(Cl)Cl

F [1]: 3.5%
SMILES: Nc1ncnc2c1ncn2CCOCP(=O)(O)OCC(F)(F)CO

F [1]: 6.5%
SMILES: CC(C)(C)C(=O)OCOP(=O)(O)COCCn1cnc2c(N)ncnc21
IC50 (Vero): 22 µM

F [1]: 1.4%
SMILES: COP(=O)(O)COCCn1cnc2c(N)ncnc21

F [1]: 2.5%
SMILES: Nc1ncnc2c1ncn2CCOCP(=O)(O)OCC(Cl)(Cl)Cl

F [1]: 0%
SMILES: CC(C)COP(=O)(COCCn1cnc2c(N)ncnc21)OCC(C)C

F [1]: 0%
SMILES: CCOP(=O)(O)COCCn1cnc2c(N)ncnc21
IC50 (Vero): > 300 µM

F [1]: 42%
SMILES: CCOP(=O)(COCCn1cnc2c(N)ncnc21)OCC
IC50 (Vero): > 300 µM

F [1]: 3.5%
SMILES: CCN(CC)C(=O)COP(=O)(O)COCCn1cnc2c(N)ncnc21

F [1]: 0%
SMILES: CC(C)(CO)COP(=O)(O)COCCn1cnc2c(N)ncnc21

F [1]: 5%
SMILES: CC(C)OP(=O)(O)COCCn1cnc2c(N)ncnc21
